# According to publication PMC12353801 (Nature Medicine, 2025):
# Tests used:
# patients with IPF [1] = assay: Phase 2a trial: change in forced vital capacity; type: in vivo, human
# In short: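 This was a double-blind, 1:1:1:1 randomized trial of oral 30 mg QD, 30 mg BID or 60 mg QD against placebo QD for 12 weeks on standard of care. Spirometry to 2019 ATS/ERS criteria, on central SpiroSphere devices or on unchanged local equipment, was done at baseline and week 12. Analysis used ANCOVA (treatment fixed, baseline covariate) with multiple imputation for missing week-12 data, two-sided, intent-to-treat.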
# patients with IPF [2] = assay: Phase 2a trial: treatment-emergent adverse events; type: in vivo, human; conditions: for percentage of patients who have at least one treatment-emergent adverse event / AEs considered to be treatment related / AEs leading to treatment discontinuation / Any AE / Liver function: ALT increase / Liver function: AST increase / Liver function: Liver injury / SAEs considered to be treatment related / SAEs resulting in death / SAEs, grade ≥3: 12 weeks; for AEs considered to be treatment related / AEs leading to treatment discontinuation / Any AE / Liver function: ALT increase / Liver function: AST increase / Liver function: Liver injury / SAEs considered to be treatment related / SAEs resulting in death / SAEs, grade ≥3: n = 18
# healthy individuals = conditions: phase 0 and 1 trials; cited from earlier work
# serum proteins = assay: Olink Explore 3072 proteomic profiling of patient serum; type: in vivo, human; conditions: for number of serum proteins significantly changing with treatment: Benjamini–Hochberg-adjusted P value <0.1
# In short: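 Serum was sampled at baseline and weeks 2, 4, 8 and 12 and profiled on the Olink Explore 3072 panel as NPX. Dose effects were fitted per protein with a generalized linear mixed model: NPX ~ treatment + visit + treatment:visit + (1|patient). Baseline-to-week-12 change was tested by two-sided paired t-test. P values were BH-adjusted, with significance at adjusted P < 0.1.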
# [3] = Pharmacokinetics of rentosertib in blood plasma of patients with IPF; type: in vivo, human
# patients with IPF [4] = assay: Phase 2a trial: acute exacerbations of IPF and days hospitalized; type: in vivo, human; conditions: 60 mg QD
# In short: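 Acute IPF exacerbations, and days in hospital after each, were recorded from week 0 through week 12 in IPF patients. Patients received oral dosing (30 mg QD, 30 mg BID or 60 mg QD) or placebo QD alongside standard of care. Adverse events were monitored throughout treatment and for 1 week after the last dose.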
smiles,measurement,setting,value
CC(C)n1cnc(-c2ccc(F)cc2)c1-c1ncc(C(=O)Nc2ccc(N3CCN(C)CC3)cc2)[nH]1 [rentosertib],"Absolute change in FVC from baseline after 12 weeks, mean (95% CI)",patients with IPF [1]; 30 mg BID,+19.7 ml
same,"Absolute change in FVC from baseline after 12 weeks, mean (95% CI)",patients with IPF [1]; 30 mg QD,-27.0 mL
same,"Absolute change in FVC from baseline after 12 weeks, mean (95% CI)",patients with IPF [1]; 60 mg QD,+98.4 ml
same,Change in FVC - No SOC: FVC change from baseline (95% CI),"patients with IPF [1]; 60 mg QD, 12 weeks, not concurrently taking SOC antifibrotic therapy",+187.8 mL
same,TEAE: alanine aminotransferase (ALT) increase,"patients with IPF [2]; 30 mg BID, 1 patient",5.6%
same,treatment-related SAEs,"patients with IPF [2]; 30 mg BID, 2/18",11.1%
same,TEAE: diarrhea,"patients with IPF [2]; 30 mg BID, 3 patients",16.7%
same,treatment discontinued for AEs due to liver injury or dysfunction,"patients with IPF [2]; 30 mg BID, 4/18",22.2%
same,TEAE: hepatic function abnormal,"patients with IPF [2]; 30 mg BID, 4 patients",22.2%
same,TEAE: hypokalemia,"patients with IPF [2]; 30 mg BID, 5 patients",27.8%
same,Treatment-related AEs,"patients with IPF [2]; 30 mg BID, 11/18",61.1%
same,percentage of patients who have at least one treatment-emergent adverse event,"patients with IPF [2]; 30 mg BID, n = 15/18",83.3%
same,AEs considered to be treatment related,patients with IPF [2]; 30 mg BID,11 (61.1) no. (%)
same,AEs leading to treatment discontinuation,patients with IPF [2]; 30 mg BID,5 (27.8) no. (%)
same,Any AE,patients with IPF [2]; 30 mg BID,15 (83.3) no. (%)
same,Liver function: ALT increase,patients with IPF [2]; 30 mg BID,0 (0) no. (%)
same,Liver function: AST increase,patients with IPF [2]; 30 mg BID,0 (0) no. (%)
same,Liver function: Liver injury,patients with IPF [2]; 30 mg BID,2 (11.1) no. (%)
same,SAEs considered to be treatment related,patients with IPF [2]; 30 mg BID,2 (11.1) no. (%)
same,SAEs resulting in death,patients with IPF [2]; 30 mg BID,1 (5.6) no. (%)
same,"SAEs, grade ≥3",patients with IPF [2]; 30 mg BID,4 (22.2) no. (%)
same,treatment discontinued for AEs due to liver injury or dysfunction,"patients with IPF [2]; 30 mg QD, 0/18",0%
same,"safety and tolerability, overall","patients with IPF [2]; 30 mg QD, 30 mg BID and 60 mg QD over 12 weeks",safe and well tolerated
same,treatment-related SAEs,"patients with IPF [2]; 30 mg QD, 1/18",5.6%
same,TEAE: alanine aminotransferase (ALT) increase,"patients with IPF [2]; 30 mg QD, 1 patient",5.6%
same,TEAE: diarrhea,"patients with IPF [2]; 30 mg QD, 2 patients",11.1%
same,TEAE: hepatic function abnormal,"patients with IPF [2]; 30 mg QD, 2 patients",11.1%
same,TEAE: hypokalemia,"patients with IPF [2]; 30 mg QD, 3 patients",16.7%
same,Treatment-related AEs,"patients with IPF [2]; 30 mg QD, 9/18",50.0%
same,percentage of patients who have at least one treatment-emergent adverse event,"patients with IPF [2]; 30 mg QD, n = 13/18",72.2%
same,AEs considered to be treatment related,patients with IPF [2]; 30 mg QD,9 (50.0) no. (%)
same,AEs leading to treatment discontinuation,patients with IPF [2]; 30 mg QD,1 (5.6) no. (%)
same,Any AE,patients with IPF [2]; 30 mg QD,13 (72.2) no. (%)
same,Liver function: ALT increase,patients with IPF [2]; 30 mg QD,0 (0) no. (%)
same,Liver function: AST increase,patients with IPF [2]; 30 mg QD,0 (0) no. (%)
same,Liver function: Liver injury,patients with IPF [2]; 30 mg QD,0 (0) no. (%)
same,SAEs considered to be treatment related,patients with IPF [2]; 30 mg QD,1 (5.6) no. (%)
same,SAEs resulting in death,patients with IPF [2]; 30 mg QD,0 (0) no. (%)
same,"SAEs, grade ≥3",patients with IPF [2]; 30 mg QD,2 (11.1) no. (%)
same,TEAE: alanine aminotransferase (ALT) increase,patients with IPF [2]; 60 mg QD,33.3%
same,treatment-related SAEs,"patients with IPF [2]; 60 mg QD, 2/18",11.1%
same,treatment discontinued for AEs due to liver injury or dysfunction,"patients with IPF [2]; 60 mg QD, 3/18",17%
same,TEAE: diarrhea,"patients with IPF [2]; 60 mg QD, 5 patients",27.8%
same,percentage of patients who have at least one treatment-emergent adverse event,"patients with IPF [2]; 60 mg QD, n = 15/18",83.3%
same,AEs considered to be treatment related,patients with IPF [2]; 60 mg QD,14 (77.8) no. (%)
same,AEs leading to treatment discontinuation,patients with IPF [2]; 60 mg QD,4 (22.2) no. (%)
same,Any AE,patients with IPF [2]; 60 mg QD,15 (83.3) no. (%)
same,Liver function: ALT increase,patients with IPF [2]; 60 mg QD,1 (5.6) no. (%)
same,Liver function: AST increase,patients with IPF [2]; 60 mg QD,1 (5.6) no. (%)
same,Liver function: Liver injury,patients with IPF [2]; 60 mg QD,1 (5.6) no. (%)
same,SAEs considered to be treatment related,patients with IPF [2]; 60 mg QD,2 (11.1) no. (%)
same,SAEs resulting in death,patients with IPF [2]; 60 mg QD,0 (0) no. (%)
same,"SAEs, grade ≥3",patients with IPF [2]; 60 mg QD,7 (38.9) no. (%)
same,Treatment-related AEs,"patients with IPF [2]; 60 mg QD, 14/18",77.8%
same,"pharmacokinetic (PK) profile, overall",healthy individuals,favorable pharmacokinetic (PK) profile
same,"safety and tolerability, overall",healthy individuals,safe and well tolerated
same,number of significantly altered proteins from baseline to week 12,serum proteins; 30 mg BID,39
same,number of significantly altered proteins from baseline to week 12,serum proteins; 30 mg QD,0
same,number of significantly altered proteins from baseline to week 12,serum proteins; 60 mg QD,115
same,number of serum proteins significantly changing with treatment,"serum proteins; week 2, linear regression",20
same,number of serum proteins significantly changing with treatment,"serum proteins; week 4, linear regression",82
same,number of serum proteins significantly changing with treatment,"serum proteins; week 12, linear regression",192
same,"AUC0–t, arithmetic mean","[3]; 30 mg BID, week 0 (first dose)",315 h/ng/mL
same,"AUC0–t, arithmetic mean","[3]; 30 mg BID, week 12 (EOT)","1,390 h ng^−1 ml^−1"
same,time of peak plasma concentration after administration,"[3]; 30 mg QD, 30 mg BID, 60 mg QD, single and multiple doses",1 h
same,"AUC0–t, arithmetic mean","[3]; 30 mg QD, week 0 (first dose)",553 h/ng/mL
same,"AUC0–t, arithmetic mean","[3]; 30 mg QD, week 12 (EOT)",788 h/ng/mL
same,"AUC0–t, arithmetic mean","[3]; 60 mg QD, week 0 (first dose)","1,630 h ng^−1 ml^−1"
same,"AUC0–t, arithmetic mean","[3]; 60 mg QD, week 12 (EOT)","3,450 h ng^−1 ml^−1"
same,drug accumulation,[3]; by week 12,no obvious drug accumulation
same,steady state achieved,[3]; multiple doses,2 week
same,"Number of days hospitalized for acute IPF exacerbations, Mean (SD)",patients with IPF [4],23.3 days
same,patients who experienced acute exacerbation of IPF (AE-IPF),patients with IPF [4]; three patients,16.7%
